For data set [1], the system named is Brugia malayi. The experiment in a line: Antifilarial activity against Brugia malayi adult worm assessed as inhibition of parasite motility after 48 hrs by microscopic analysis. The data set is classed as functional, organism-based. A digest of the protocol: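 Freshly isolated adult female B. malayi were washed in HBSS (pH 7.2) and incubated one worm/ml/well, in triplicate, in HBSS with penicillin/streptomycin. Two-fold dilutions from 0.38-40 µM were given in DMSO (final <0.1%), with DMSO controls. After 48 h, motility was scored 0-4 under a microscope. IC50 was found by linear interpolation of percent inhibition versus DMSO.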

The test system of data set [2] is Brugia malayi. The experiment in a line: Antifilarial activity against Brugia malayi microflilariae worm assessed as inhibition of parasite motility after 48 hrs by microscopic analysis. The data set is classed as functional, organism-based. A digest of the protocol:
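B. malayi microfilariae were washed in HBSS (pH 7.2) and plated at 40-50 mf/100 µL/well, in triplicate, in HBSS with penicillin/streptomycin. Two-fold dilutions from 0.38-40 µM were given in DMSO (final <0.1%), with DMSO controls, for 48 h at 37 °C, 5% CO2. Motility was scored microscopically, and IC50 was found by linear interpolation over control.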

Data set [3] deals with Brugia malayi. Kind of data set: Antifilarial activity against Brugia malayi adult worm assessed as inhibition of parasite viability after 48 hrs by MTT assay. The data set is classed as functional. A digest of the protocol: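 Adult female B. malayi washed in HBSS pH 7.2, one worm/mL/well in triplicate, exposed 48 h at 37 °C in 5% CO2 to two-fold dilutions (0.38-40 µM; DEC 15.63-1000 µM) in HBSS with penicillin/streptomycin, DMSO <0.1% final; after motility scoring the same worms taken for MTT reduction; % inhibition vs DMSO control, IC50 by linear interpolation.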

Data set [4] is described as follows: Cytotoxicity against African green monkey Vero C1008 cells assessed as cell death by three-fold serial dilution method. Type of data set: cell-based. Conditions: chlorocebus sabaeus. A digest of the protocol: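 Vero C1008 cells exposed to three-fold serial dilutions of test agents, starting above 20 x LC100; CC50 obtained by linear interpolation between the concentrations bracketing 50% inhibition.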

The test system of data set [5] is Vero C1008. The experiment in a line: (§1) Selectivity index, ratio of CC50 for African green monkey Vero C1008 cells to IC50 for Brugia malayi adult worm. The data set is classed as functional. A digest of the protocol:
(§2)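 SI computed as CC50 (Vero C1008) divided by IC50 against adult worms or mf; IC50 values from 48 h exposure of parasites to two-fold dilutions at 37 °C, with % inhibition vs DMSO-treated worms and linear interpolation.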

Data set [6] concerns Brugia malayi. The experiment in a line: Antifilarial activity against Brugia malayi adult worm infected in jird assessed as embryostatic effect at 1 mg/kg, sc administered for 5 days starting from day 7/8 post-worm transplantation (reference value: 9.80 +/- 5.63%). Further details: dose 1 mg/kg. The data set is classed as functional, organism-based.
Data set [7] deals with Brugia malayi. The experiment in a line: Antifilarial activity against Brugia malayi adult worm infected in jird assessed as microfilaricidal activity at 1 mg/kg, sc administered for 5 days starting from day 7/8 post-worm transplantation measured on day 7 post-initiation of drug treatment. Type of data set: functional, organism-based. Set-up: dose 1 mg/kg. A digest of the protocol:
(§3)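 Mf in peritoneal cavity of transplanted jirds were examined on day 7/8 p.i.t. after 5 days of s.c. dosing started on day 7/8; change was expressed as % of the pretreatment mf count.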

Data set [8] deals with Brugia malayi. Kind of data set: Antifilarial activity against Brugia malayi adult worm infected in jird assessed as reduction in adult worm recovery at 1 mg/kg, sc administered for 5 days starting from day 7/8 post-worm transplantation measured on day 60 post-initiation of drug treatment. The data set is classed as functional, organism-based. Set-up: dose 1 mg/kg. A digest of the protocol:
(§4)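 Jirds carrying intraperitoneally transplanted B. malayi (sub-periodic) adults were dosed s.c. for 5 days starting day 7/8 after transplantation; test agents were suspended fresh daily in 0.1% Tween-80, DEC in water, ivermectin in 0.1% Tween-80. Killed day 60 p.i.t.; worms recovered from peritoneal washings were counted, and % reduction was calculated vs vehicle controls (4-8 animals).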

Data set [9] has as its system Vero C1008. The experiment in a line: (§5) Selectivity index, ratio of CC50 for African green monkey Vero C1008 cells to IC50 for Brugia malayi microflilariae worm. The data set is classed as functional. A digest of the protocol:
as §2

A short description of data set [10]: as §5. Type of data set: functional. A digest of the protocol: as §2
Data set [11] is described as follows: as §1. The data set is classed as functional. A digest of the protocol:
as §2

The next data set has as its system Meriones unguiculatus. The experiment in a line: Toxicity in jird infected with Brugia malayi adult worm assessed as normal behaviour at 100 mg/kg, sc administered for 5 days starting from day 7/8 post-worm transplantation measured on day 60 post-initiation of drug treatment. The data set is classed as organism-based. Set-up: dose 100 mg/kg, route subcutaneous. The note with it: gerbil, in vivo, 120 h.

Data set [12] has as its system Brugia malayi. Kind of data set: Antifilarial activity against third stage infective larvae (L3) form of Brugia malayi infected in Mastomys coucha assessed as reduction in adult worm recovery at 100 mg/kg, sc administered for 5 days measured on day 91 post-initiation of drug treatment. The data set is classed as functional. Conditions: route subcutaneous. A digest of the protocol:
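M. coucha carrying 5-7 month old L3-induced sub-periodic B. malayi infections received 5 days of s.c. dosing (vehicle 0.1% Tween-80; DEC in water). Killed day 91 p.i.t.; adults were recovered from teased heart, lung and testes, and % reduction in recovery was calculated vs vehicle controls.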

The test system of data set [13] is Brugia malayi. The experiment in a line: Antifilarial activity against Brugia malayi adult worm infected in jird assessed as embryostatic effect at 100 mg/kg, sc administered for 5 days starting from day 7/8 post-worm transplantation (reference value: 9.80 +/- 5.63%). The data set is classed as functional. The note with it: route subcutaneous.
The next data set concerns Mastomys coucha. The experiment in a line: Toxicity in Mastomys coucha infected with third stage infective larvae (L3) form of Brugia malayi assessed as normal behaviour at 100 mg/kg, sc administered for 5 days measured on day 91 post-initiation of drug treatment. The data set is classed as organism-based. Further details: dose 100 mg/kg, route subcutaneous. The note with it: in vivo, 120 h.

For data set [14], the system named is Brugia malayi. The experiment in a line: Antifilarial activity against third stage infective larvae (L3) form of Brugia malayi infected in Mastomys coucha assessed as female sterilizing efficacy at 100 mg/kg, sc administered for 5 days measured on day 91 post-initiation of drug treatment (reference value: 23%). The data set is classed as functional. The note with it: route subcutaneous.

Data set [15] relates to Brugia malayi. The experiment in a line: Antifilarial activity against Brugia malayi adult worm infected in jird assessed as microfilaricidal activity at 100 mg/kg, sc administered for 5 days starting from day 7/8 post-worm transplantation measured on day 7 post-initiation of drug treatment. Set-up: dose 100 mg/kg. The data set is classed as functional, organism-based. A digest of the protocol:
as §3

The test system of data set [16] is Brugia malayi. The experiment in a line: Antifilarial activity against Brugia malayi adult worm infected in jird assessed as macrofilaricidal efficacy by measuring reduction in adult worm recovery at 100 mg/kg, sc administered for 5 days starting from day 7/8 post-worm transplantation measured on day 60 post-initiation of drug treatment. The data set is classed as functional. Conditions: route subcutaneous. A digest of the protocol:
as §4

Active and inactive are the calls of the source. The rule behind the calls is not given here. Some results are limits rather than exact numbers.

For the compound `COc1ccc(C(=O)/C=C/c2cc(/C=N/c3nccs3)c(O)c(C(C)(C)C)c2)cc1`, the LC100 with Brugia malayi [1] is >40 µM; with Brugia malayi [2], 40 µM. Also, in the data set with Brugia malayi [3], the inhibition entry is “inactive”.
IVERMECTIN [listing 1 of 2 here]: the IC50 is 3.05 µM in the data set on Brugia malayi [1] and 1.57 µM in the data set on Brugia malayi [2]. In addition, the CC50 in data set [4] (vero) came out at 230 µM.
On to `COc1ccc(C(=O)/C=C/c2cc(/C=N/c3nccs3)c(O)c(C(C)C)c2)cc1`, for which the LC100 in the data set on Brugia malayi [1] and in the data set on Brugia malayi [2] was >40 µM in each case. Moreover, the “inhibition (INH)” value in the data set on Brugia malayi [3] was found to be 61%.
For the compound `Cc1ccc(C(=O)/C=C/c2cc(C)c(O)c(/C=N/c3nccs3)c2)cc1`, the LC100 with Brugia malayi [1] and in the data set with Brugia malayi [2] was >40 µM in each case. The inhibition entry in the data set on Brugia malayi [3] was “inactive”.
Take `Cc1ccc(C(=O)/C=C/c2cc(/C=N/c3nccs3)c(O)c(C(C)(C)C)c2)cc1`: the figures for the LC100 in the data set on Brugia malayi [1] and with Brugia malayi [2] were >40 µM and 40 µM, respectively. For the same compound, the inhibition entry with Brugia malayi [3] is “inactive”.
Turning to `Cc1cc(/C=C/C(=O)c2cccs2)cc(/C=N/c2nccs2)c1O`, the LC100 in the data set on Brugia malayi [1] and in the data set on Brugia malayi [2] was >40 µM throughout.
As to `CCCc1cc(/C=C/C(=O)c2ccc(OC)cc2)cc(/C=N/c2nccs2)c1O`, the LC100 in the data set on Brugia malayi [1] and in the data set with Brugia malayi [2] was >40 µM each time. Further, the inhibition entry in the data set on Brugia malayi [3] was “inactive”.
As to IVERMECTIN [listing 2 of 2 here], the Ratio CC50/IC50 in the data set on Vero C1008 [5] is 75.4; in the data set with Vero C1008 [9], 146. Besides, the LC100 with Brugia malayi [1] turned out to be 5 µM; with Brugia malayi [2], 2.5 µM. Further, in the data set with Brugia malayi [6], the Activity turned out to be 43.2%. In addition, in the data set with Brugia malayi [7], the result was inactive. The figures for the inhibition in the data set on Brugia malayi [8] and in the data set on Brugia malayi [3] (dose or concentration not given here) were 21.1% and 5.8%, respectively.
With `CC(C)(C)c1cc(/C=C/C(=O)c2ccco2)cc(/C=N/c2nccs2)c1O`, the LC100 in the data set on Brugia malayi [1] came out at 40 µM; in the data set with Brugia malayi [2] it was 20 µM. Besides, in the data set with Brugia malayi [2] (Brugia malayi, 48 h), the IC50 was 7.07 µM. Also, the “Ratio CC50/IC50” value in data set [10] was determined as 28.57. The CC50 in data set [4] (Vero C1008 cells) is 220 µM. For the same compound, the inhibition entry in the data set on Brugia malayi [3] was “inactive”.
Turning to `CCCc1cc(/C=C/C(=O)c2ccc(C)cc2)cc(/C=N/c2nccs2)c1O`, the LC100 in the data set with Brugia malayi [1] and with Brugia malayi [2] was >40 µM in each case. For the same compound, in the data set on Brugia malayi [3], the inhibition result is “inactive”.
`Cc1ccc(C(=O)/C=C/c2cc(/C=N/c3nccs3)c(O)c(C(C)C)c2)cc1`: the LC100 in the data set with Brugia malayi [1] and with Brugia malayi [2] was >40 µM each time.
Consider `CC(C)(C)c1cc(/C=C/C(=O)c2cccs2)cc(/C=N/c2nccs2)c1O`, for which the “Ratio CC50/IC50” value in [11] is 44; in data set [10], 22. The Activity entry in the data set with Meriones unguiculatus is recorded as “Non-toxic”; in the data set on Brugia malayi [13], 100%; in the data set with Mastomys coucha it was “Non-toxic”; in the data set with Brugia malayi [14] it was 44%. Also, the figures for the LC100 in the data set on Brugia malayi [1] and with Brugia malayi [2] were 2.5 µM and 5 µM, respectively. For the same compound, the IC50 in the data set with Brugia malayi [1] (Brugia malayi, 48 h) was 0.9 µM; with Brugia malayi [2] (Brugia malayi, 48 h), 1.8 µM. Further, the inhibition in vivo at 100 mg/kg in the data set with Brugia malayi [12] stood at 48.6%. For the same compound, the CC50 in data set [4] (Vero C1008 cells) came out at 40 µM. Also, the inhibition (INH) in the data set on Brugia malayi [3] worked out at 49%.
`COc1ccc(C(=O)/C=C/c2cc(C)c(O)c(/C=N/c3nccs3)c2)cc1`: the LC100 in the data set with Brugia malayi [1] and in the data set with Brugia malayi [2] was >40 µM throughout. Moreover, the “inhibition (INH)” value with Brugia malayi [3] amounted to 25%.
On to `Cc1cc(/C=C/C(=O)c2ccco2)cc(/C=N/c2nccs2)c1O`, for which the LC100 with Brugia malayi [1] and in the data set with Brugia malayi [2] was >40 µM each time. Also, the “inhibition (INH)” value with Brugia malayi [3] was 62%.
Turning to `CC(C)c1cc(/C=C/C(=O)c2ccco2)cc(/C=N/c2nccs2)c1O`, the results for the “Ratio CC50/IC50” value in [11] and in data set [10] were 19 and 17, respectively. The Activity entry with Meriones unguiculatus is reported as “Non-toxic”; in the data set with Brugia malayi [13] it was 0%; with Mastomys coucha it was “Non-toxic”; in the data set on Brugia malayi [14], 30%. Moreover, the LC100 with Brugia malayi [1] and in the data set with Brugia malayi [2] was 10 µM in each case. Further, the IC50 with Brugia malayi [1] (Brugia malayi, 48 h) came to 3.2 µM; in the data set with Brugia malayi [2] (Brugia malayi, 48 h), 3.5 µM. Also, the inhibition in vivo at 100 mg/kg with Brugia malayi [12] was 40.9%; in the data set with Brugia malayi [16], 18.2%. Further, the result with Brugia malayi [15] was inactive. Also, in data set [4] (Vero C1008 cells), the CC50 turned out to be 60 µM. In addition, the inhibition (INH) in the data set with Brugia malayi [3] came out at 63%.
On to `CC(C)c1cc(/C=C/C(=O)c2cccs2)cc(/C=N/c2nccs2)c1O`, for which the LC100 in the data set on Brugia malayi [1] and in the data set on Brugia malayi [2] was >40 µM each time. In addition, in the data set with Brugia malayi [3], the inhibition entry was “inactive”.

(Values after ChEMBL document CHEMBL3259763, “Synthesis and antifilarial activity of chalcone-thiazole derivatives against a human lymphatic filarial parasite, Brugia malayi” (Eur J Med Chem, 2014).)
